{"source": "paper PMC4263960", "about": "(Pediatric blood & cancer, 2013)", "key": {"[1]": {"test_system": "Rh30 cell line", "test": "DIMSCAN in vitro cytotoxicity testing, Rh30", "type": "cell-based", "summary_of_the_method": "(§1)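 Test compound incubated with cells of a 24-line pediatric cancer panel for 96 h at 0.1 nM to 1 μM, then assessed by DIMSCAN. Relative IC50 (rIC50) derived per line. Panel comparison value is the panel rIC50 divided by the rIC50 of each cell line.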"}, "[2]": {"test_system": "PPTP in vitro cell line panel", "test": "DIMSCAN in vitro cytotoxicity testing, panel summary", "type": "cell-based"}, "[3]": {"test_system": "Karpas-299 cell line", "test": "DIMSCAN in vitro cytotoxicity testing, Karpas-299", "type": "cell-based", "summary_of_the_method": "as §1"}, "[4]": {"test_system": "CHLA-79 neuroblastoma xenograft", "test": "PPTP in vivo xenograft testing, CHLA-79", "parameters": "species or system mice"}, "[5]": {"test_system": "MOLT-4 cell line", "test": "DIMSCAN in vitro cytotoxicity testing, MOLT-4", "type": "cell-based", "summary_of_the_method": "as §1"}, "[6]": {"test_system": "EW8 Ewing xenograft", "test": "PPTP in vivo xenograft testing, EW8", "parameters": "species or system mice"}, "[7]": {"test_system": "CHLA258 Ewing xenograft", "test": "PPTP in vivo xenograft testing, CHLA258", "parameters": "species or system mice"}, "[8]": {"test_system": "ALL-19 ALL B-precursor xenograft", "test": "PPTP in vivo xenograft testing, ALL-19", "parameters": "species or system mice"}, "[9]": {"test_system": "Rh41 ALV rhabdomyosarcoma xenograft", "test": "PPTP in vivo xenograft testing, Rh41", "parameters": "species or system mice"}, "[10]": {"test_system": "CHLA-266 cell line", "test": "DIMSCAN in vitro cytotoxicity testing, CHLA-266", "type": "cell-based", "conditions": "CHLA-266", "summary_of_the_method": "as §1"}, "[11]": {"conditions": "1 mg/kg IP Q4Dx3 repeated at Day 21"}}, "note": "Where two headings read alike, the source gives them in different places."}
{"smiles": "C=C1C[C@@H]2CC[C@@]34C[C@H]5O[C@H]6[C@@H](O3)[C@H]3O[C@H](CC[C@@H]3O[C@H]6[C@H]5O4)CC(=O)C[C@@H]3[C@@H](OC)[C@@H](C[C@H](O)CN)O[C@H]3C[C@H]3O[C@@H](CC[C@@H]1O2)C[C@@H](C)C3=C", "note": "[Eribulin]", "values": [{"measurement": "Panel rIC50/Line rIC50", "setting": "[1]; Rh30", "value": 2.47}, {"measurement": "Relative in/out%", "setting": "[1]; Rh30", "value": "−23", "unit": "%"}, {"measurement": "Ymin % (observed)", "setting": "[1]; Rh30", "value": 12.75, "unit": "%"}, {"measurement": "IC50", "setting": "[1]; Rh30, 96 h, read-out: rIC50", "value": 0.11, "unit": "nM"}, {"measurement": "Panel rIC50/Line rIC50, maximum", "setting": "[2]; maximum of PPTP cell lines", "value": ">2.74"}, {"measurement": "Relative in/out%, maximum", "setting": "[2]; maximum of PPTP cell lines", "value": "−18", "unit": "%"}, {"measurement": "Ymin % (observed), maximum", "setting": "[2]; maximum of PPTP cell lines", "value": 20.92, "unit": "%"}, {"measurement": "Panel rIC50/Line rIC50, median", "setting": "[2]; median of PPTP cell lines", "value": 1.20}, {"measurement": "Relative in/out%, median", "setting": "[2]; median of PPTP cell lines", "value": "−89", "unit": "%"}, {"measurement": "Ymin % (observed), median", "setting": "[2]; median of PPTP cell lines", "value": 1.79, "unit": "%"}, {"measurement": "Panel rIC50/Line rIC50, minimum", "setting": "[2]; minimum of PPTP cell lines", "value": 0.02}, {"measurement": "Relative in/out%, minimum", "setting": "[2]; minimum of PPTP cell lines", "value": "−100", "unit": "%"}, {"measurement": "Ymin % (observed), minimum", "setting": "[2]; minimum of PPTP cell lines", "value": 0.00, "unit": "%"}, {"measurement": "IC50", "setting": "[2]; read-out: rIC50, maximum, maximum of PPTP cell lines", "value": 14.8, "unit": "nM"}, {"measurement": "IC50", "setting": "[2]; read-out: rIC50, median, median of PPTP cell lines", "value": 0.27, "unit": "nM"}, {"measurement": "IC50", "setting": "[2]; read-out: rIC50, minimum, minimum of PPTP cell lines", "value": "< 0.1", "unit": "nM"}, {"measurement": "IC50", "setting": "[2]; read-out: rIC50, most sensitive cell lines, lymphoid origin (three ALL, one ALCL, one NHL)", "value": "< 0.1", "unit": "nM"}, {"measurement": "IC50", "setting": "[2]; read-out: rIC50, other (non-neuroblastoma) PPTP cell lines", "value": 0.14, "unit": "nM"}, {"measurement": "IC50", "setting": "[2]; read-out: relative IC50 (rIC50), range, range over the PPTP cell lines", "value": "0.1 to 14.8", "unit": "nM"}, {"measurement": "IC50", "setting": "[3]; Homo sapiens, KARPAS-299, 96 h, read-out: rIC50", "value": "< 0.1", "unit": "nM"}, {"measurement": "Panel rIC50/Line rIC50", "setting": "[3]; Karpas-299", "value": ">2.74"}, {"measurement": "Relative in/out%", "setting": "[3]; Karpas-299", "value": "−100", "unit": "%"}, {"measurement": "Ymin % (observed)", "setting": "[3]; Karpas-299", "value": 0.03, "unit": "%"}, {"measurement": "EFS activity", "setting": "[4]; 1 mg/kg IP", "value": "Low (Low activity = EFS T/C <2)"}, {"measurement": "Response activity", "setting": "[4]; 1 mg/kg IP", "value": "Int (intermediate activity by a score of ≥2 but <6)"}, {"measurement": "T/C volume activity", "setting": "[4]; 1 mg/kg IP", "value": "Low (Low activity = T/C >0.45)"}, {"measurement": "EFS T/C", "setting": "[4]; [11]", "value": 1.9}, {"measurement": "Median final RTV (CD45%)", "setting": "[4]; [11]", "value": ">4"}, {"measurement": "Time to event", "setting": "[4]; [11]", "value": 13.0}, {"measurement": "Tumor volume T/C", "setting": "[4]; 1 mg/kg IP, Day 21 or earlier", "value": 0.71}, {"measurement": "IC50", "setting": "[5]; Homo sapiens, MOLT-4, 96 h, read-out: rIC50", "value": "< 0.1", "unit": "nM"}, {"measurement": "Panel rIC50/Line rIC50", "setting": "[5]; MOLT-4", "value": ">2.74"}, {"measurement": "Relative in/out%", "setting": "[5]; MOLT-4", "value": "−99", "unit": "%"}, {"measurement": "Ymin % (observed)", "setting": "[5]; MOLT-4", "value": 0.05, "unit": "%"}, {"measurement": "EFS activity", "setting": "[6]; 1 mg/kg IP", "value": "High (High activity requires: (a) an EFS T/C >2; (b) a significant difference in EFS distributions, and (c) a net reduction in median tumor volume for animals in the treated group at the end of treatment as compared to at treatment initiation)"}, {"measurement": "Response activity", "setting": "[6]; 1 mg/kg IP", "value": "High (A high level of activity is indicated by a score of 6 or more)"}, {"measurement": "T/C volume activity", "setting": "[6]; 1 mg/kg IP", "value": "High (High activity = T/C ≤0.15)"}, {"measurement": "EFS T/C", "setting": "[6]; [11]", "value": ">3.1"}, {"measurement": "Median final RTV (CD45%)", "setting": "[6]; [11]", "value": 0.0}, {"measurement": "Tumor volume T/C", "setting": "[6]; 1 mg/kg IP, Day 21 or earlier", "value": 0.00}, {"measurement": "EFS activity", "setting": "[7]; 1 mg/kg IP", "value": "High (High activity requires: (a) an EFS T/C >2; (b) a significant difference in EFS distributions, and (c) a net reduction in median tumor volume for animals in the treated group at the end of treatment as compared to at treatment initiation)"}, {"measurement": "Response activity", "setting": "[7]; 1 mg/kg IP", "value": "High (A high level of activity is indicated by a score of 6 or more)"}, {"measurement": "T/C volume activity", "setting": "[7]; 1 mg/kg IP", "value": "High (High activity = T/C ≤0.15)"}, {"measurement": "EFS T/C", "setting": "[7]; [11]", "value": ">4.2"}, {"measurement": "Median final RTV (CD45%)", "setting": "[7]; [11]", "value": 0.0}, {"measurement": "Tumor volume T/C", "setting": "[7]; 1 mg/kg IP, Day 21 or earlier", "value": 0.01}, {"measurement": "EFS activity", "setting": "[8]; 1.5 mg/kg IP", "value": "High (High activity requires: (a) an EFS T/C >2; (b) a significant difference in EFS distributions, and (c) a net reduction in median tumor volume for animals in the treated group at the end of treatment as compared to at treatment initiation)"}, {"measurement": "Response activity", "setting": "[8]; 1.5 mg/kg IP", "value": "High (A high level of activity is indicated by a score of 6 or more)"}, {"measurement": "EFS T/C", "setting": "[8]; 1.5 mg/kg IP Q4Dx3 repeated at Day 21", "value": ">8.4"}, {"measurement": "Median final RTV (CD45%)", "setting": "[8]; CD45%, 1.5 mg/kg IP", "value": 0.0, "unit": "%"}, {"measurement": "EFS activity", "setting": "[9]; 1 mg/kg IP", "value": "High (High activity requires: (a) an EFS T/C >2; (b) a significant difference in EFS distributions, and (c) a net reduction in median tumor volume for animals in the treated group at the end of treatment as compared to at treatment initiation)"}, {"measurement": "Response activity", "setting": "[9]; 1 mg/kg IP", "value": "High (A high level of activity is indicated by a score of 6 or more)"}, {"measurement": "T/C volume activity", "setting": "[9]; 1 mg/kg IP", "value": "High (High activity = T/C ≤0.15)"}, {"measurement": "EFS T/C", "setting": "[9]; [11]", "value": ">3.0"}, {"measurement": "Median final RTV (CD45%)", "setting": "[9]; [11]", "value": 0.0}, {"measurement": "Tumor volume T/C", "setting": "[9]; 1 mg/kg IP, Day 21 or earlier", "value": 0.07}, {"measurement": "Panel rIC50/Line rIC50", "setting": "[10]", "value": 0.71}, {"measurement": "Relative in/out%", "setting": "[10]", "value": "−79", "unit": "%"}, {"measurement": "Ymin % (observed)", "setting": "[10]", "value": 5.54, "unit": "%"}]}
